# High-throughput results: PubChem, several laboratories
# SENP1 inh = human SENP1 catalytic domain inhibitors, primary screen, biochemical, FRET, uHTS; 360,000 compounds, 0.21% hits; Sentrin-specific protease 1 (Homo sapiens), Q9P0U3; inhibition, % at 10 µM; recombinant SENP1 catalytic domain, CyPet-SUMO1-YPet FRET cleavage; AID 624204, 2012;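 active = inhibition at least 30% at 10 µM, raw YFP signal under a set limit, fluorescence ratio 0.5 to 1.5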;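 note: 0% = enzyme with DMSO and 100% = no enzyme wells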
#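 system = hSENP1 catalytic domain, recombinant | reagent = SFCypet-SUMO1-SFYpet substrate at 25 nM | doses = one dose per compound, 10 µM, 0.5% DMSO | incubation = enzyme reaction for 50 min at room temperature, dark | measured by = FRET, CFP and YFP emission | controls = no-enzyme low, enzyme-DMSO high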
# CendR NRP1 mod = modulators of CendR peptide binding to NRP-1, primary screen, biochemical, fluorescence polarization, uHTS; Neuropilin-1 (Homo sapiens), O14786; AID 602438, 2012; 360,000 compounds, 0.85% hits; inhibition, % at 25 µM; FAM-RPARPAR peptide binding to NRP-1;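 active = inhibition or corrected inhibition above about 18%, plus a signal ratio from 0.5 to 1.5, limit read from the data, passing the limit was not always enough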
# Myeloid diff 2 = induction of myeloid progenitor differentiation, primary screen, cell-based, flow cytometry, MLPCN library. ER-HoxA9 myeloid progenitors, lysozyme-GFP differentiation. calls only at 10 µM. AID 624256, 2012. 360,000 compounds, 1% hits;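 active = normalized GFP-positive differentiation at or above the plate's own cutoff, the solvent-only control mean plus 3 SD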;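 note: cells exposed to compound for four days before flow analysis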
# MT1-MMP act inh = blockers of MT1-MMP proenzyme processing, primary screen, HT1080 RFP-PRO-GFP cells, GFP/RFP fluorescence; Matrix metalloproteinase-14 (Homo sapiens), P50281; GFP/RFP ratio fluorescence, overnight; percent of plate control window, DMSO zero; GFP/RFP ratio change, % at 20 µM; 360,000 compounds, 0.061% hits; AID 651647, 2012;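 active = GFP/RFP ratio change of at least 30% with cell ATP level not reduced by more than half and red fluorescence within 50% of control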
#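 Assay system: HT1080 cells carrying an RFP-PRO-GFP reporter | Dosing: Single dose of 20 µM compound, 1% DMSO final | Incubation: Cells overnight before dosing, compound overnight, 37 °C, 5% CO2 | Evaluation: GFP/RFP fluorescence ratio | Control set: DMSO and RFP-L50D-GFP cell wells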
# DAGLB inhibitor = DAGLB lipase inhibitors, primary screen, biochemical, fluorescence, HTS | inhibition, % at 5.17 µM | AID 504411, 2011 | HEK293T DAGLB membrane lysate, EnzChek fluorogenic substrate | 340,000 compounds, 0.059% hits | Diacylglycerol lipase-beta (Homo sapiens), Q8NCG7; in the data active = inhibition above about 34%;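 note: 0% = enzyme with vehicle and 100% = wells lacking enzyme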
# Target sequence (Q8NCG7 whole entry, looked up): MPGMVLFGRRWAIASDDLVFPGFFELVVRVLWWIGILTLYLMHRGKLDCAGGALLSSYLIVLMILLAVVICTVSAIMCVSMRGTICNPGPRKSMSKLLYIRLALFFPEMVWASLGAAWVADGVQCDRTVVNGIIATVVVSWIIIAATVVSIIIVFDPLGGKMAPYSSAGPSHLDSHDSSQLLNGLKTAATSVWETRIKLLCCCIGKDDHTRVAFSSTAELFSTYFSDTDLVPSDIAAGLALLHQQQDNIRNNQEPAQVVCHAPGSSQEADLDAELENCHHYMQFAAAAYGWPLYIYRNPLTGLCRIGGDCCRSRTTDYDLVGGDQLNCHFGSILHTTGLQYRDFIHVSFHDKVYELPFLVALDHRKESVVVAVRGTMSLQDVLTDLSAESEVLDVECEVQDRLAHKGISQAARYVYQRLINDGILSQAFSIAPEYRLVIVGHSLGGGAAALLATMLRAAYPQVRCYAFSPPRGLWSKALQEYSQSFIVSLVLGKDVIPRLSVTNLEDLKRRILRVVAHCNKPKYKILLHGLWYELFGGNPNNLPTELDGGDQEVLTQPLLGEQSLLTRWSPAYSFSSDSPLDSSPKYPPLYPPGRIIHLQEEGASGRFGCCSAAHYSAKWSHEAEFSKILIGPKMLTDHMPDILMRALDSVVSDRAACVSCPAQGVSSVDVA
# MIN6 prolif = inducers of MIN6 beta-cell proliferation, primary screen, ATP luminescence, uHTS | 330,000 compounds, 0.29% hits | proliferation, % at 10 µM | MIN6 cells proliferation, ATPlite luminescence, 48 h; cells starved in 0.2% serum; 100% = growth in 10% serum | AID 2380, 2010;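 active = compounds whose signal lies at least 3.5 SD above the mean of all wells on their plate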;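 note: 0% = DMSO-treated cells in low-serum medium and 100% = 10% serum control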
# SENP1 inh conf = human SENP1 catalytic domain inhibitors, confirmation, biochemical, FRET endpoint, single concentration; 520 compounds, 34% hits; inhibition, % at 10 µM; recombinant SENP1, CyPet-SUMO1-YPet FRET cleavage; shares compounds with SENP1 inh; in the data active = inhibition mostly above about 35%, no sharp cut-off; inactive = mostly below about 32%;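 note: 0% = enzyme with DMSO and 100% = no enzyme control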
# SENP1 kin conf = human SENP1 catalytic domain inhibitors, confirmation, biochemical, kinetic FRET, single concentration; recombinant SENP1, CyPet-SUMO1-YPet FRET kinetic cleavage; inhibition, % at 10 µM; shares compounds with SENP1 inh; 520 compounds, 26% hits; in the data active = inhibition mostly above about 32%, no sharp cut-off; inactive = mostly below about 29%;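 note: 0% = DMSO with enzyme and 100% = no enzyme substrate only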
# Numbers without * were called inactive; i = inactive; ? = inconclusive; nt = no result shown; + = active, no number. Only some compounds are listed: those with a hit (about 2.4% of all), similar ones and a draw of the others.
SMILES,SENP1 inh,CendR NRP1 mod,Myeloid diff 2,MT1-MMP act inh,DAGLB inhibitor,MIN6 prolif,SENP1 inh conf,SENP1 kin conf
S=C(Nc1ccc(Oc2ccccc2)cc1)NC1CCCCCC1,2,6,i,-2,-11,nt,nt,nt
CCCCc1c(O)c2ccccc2[nH]c1=O,1,17,i,2,-4,-2,nt,nt
CC(C)N(C(=O)[C@H]1C[C@H](CC(=O)NCc2ccco2)C(=O)N2CCc3c([nH]c4ccc(Cl)cc34)[C@]12C)C(C)C,2,0,i,-19,4,nt,nt,nt
Nc1c(Cl)cc(-c2cn(CCC(=O)O)c(-c3ccncc3)n2)cc1Cl,-2,-2,i,10,1,2,nt,nt
CC1(C)c2ssc(=S)c2-c2ccccc2N1C(=O)c1ccco1,32*,4,i,-40,23,-3,4,9
N#CCSc1ccccc1NC(=O)COC(=O)Cc1c[nH]c2ccccc12,43*,-20,+,-25,-3,1,3,6
CC(=O)Oc1ccc(C(=O)Cc2ccc3ccccc3n2)c(O)c1C,49*,-90,i,-15,-15,-4,25,19
CCOC(=O)c1ccc(NC(=O)CSc2nc(=O)n(CCN3CCOCC3)c3c2CCC3)cc1,0,-8,i,-3,2,1,nt,nt
COCc1nnc(NC(=O)c2ccc(OC)cc2OC)s1,48*,-6,i,-9,1,-1,-10,0
O=[N+]([O-])c1nn(-c2ccc3c(c2)OCCO3)n(O)c1=NCc1ccc(F)cc1Cl,62*,-3,i,-4,-3,-3,2,9
O=C(c1ccccc1)[C@@H]1[C@@H]2C(=O)N(c3ccc(F)cc3)C(=O)[C@@H]2C2CCCN21 (stereo partly specified),76*,9,i,-26,0,-3,73*,48*
CN(C)c1ccc(/C=N/NC(=O)c2cccc(C(=O)N/N=C/c3ccc(N(C)C)cc3)n2)cc1,38*,-11,i,5,2,-2,-1,10
Cc1ccc(NC2CCCN(C(=O)C3CCCCC3)C2)cc1C (stereo unspecified),2,-6,?,2,-9,2,nt,nt
COc1ccc(S(=O)(=O)N2CCOC2CNC(=O)C(=O)NCc2ccc3c(c2)OCO3)cc1C (stereo unspecified),0,-8,i,2,-4,nt,nt,nt
CC(C)Nc1ccc(C(CC(N)=O)NC(=O)Cc2cccc3ccccc23)cc1[N+](=O)[O-] (stereo unspecified),41*,-33,i,11,4,-1,-6,-5
NS(=O)(=O)c1ccc(CNC(=S)NC2CCCCC2)cc1,40*,-12,i,4,-1,-1,-5,-5
